According to ChEMBL document CHEMBL4312035, “Preliminary SAR and biological evaluation of potent HIV-1 protease inhibitors with pyrimidine bases as novel P2 ligands to enhance activity against DRV-resistant HIV-1 variants” (Eur J Med Chem, 2020):

Key:
[1] = tested on: Human immunodeficiency virus 1; assay: Antiviral activity against darunavir-resistant HIV1 NL4-3 infected in human […] after 48 hrs by luciferase reporter assay; assay type: functional, organism-based; conditions: Human immunodeficiency virus 1, NL4-3, 48 h
[2] = tested on: Human immunodeficiency virus 1; assay: Antiviral activity against wild-type HIV1 NL4-3 infected in human SupT1 cells infected with […] after 48 hrs by luciferase reporter assay; assay type: functional, organism-based; conditions: Human immunodeficiency virus 1, NL4-3, 48 h
[3] = tested on: Human immunodeficiency virus 1; assay: Antiviral activity against VSV-G pseudotyped HIV1 transfected in human 293T cells co-transfected with NL4-3 HIV1 supernatant infected in human SupT1 cells treated with compound for 48 hrs assessed as inhibition of viral infection at 10 uM after 48 hrs by luciferase assay (reference value: 0 %); assay type: functional; conditions: Human immunodeficiency virus 1, 48 h
[4] = Cytotoxicity against human 293T cells measured after 24 hrs by CCK8 assay; assay type: cell-based; conditions: HEK-293T cells
Procedure, shortened: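 293T cells plated at 20 000 per well and cultured 24 h before drug addition; exposure 24 h, then CCK-8 added and absorbance read at 450 nm after 2 h at room temperature. Run in triplicate; mean ± 1 SD from three independent experiments.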

Protease = Protease (Human immunodeficiency virus 1, UniProt Q9YQ12); assay: Inhibition of HIV1 protease expressed in Escherichia coli using Arg-Glu (EDANS)-Ser-Gln-Asn-Tyr-Pro-Ile-Val-Gln-Lys(DABCYL)-Arg as substrate preincubated for 20 to 30 mins followed by substrate addition and measured for 10 mins by FRET assay
Procedure, shortened: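 Recombinant HIV-1 protease, purified from E. coli. Buffer: 0.1 M sodium acetate, 1 M NaCl, 1 mM EDTA, 1 mM DTT, 2% DMSO, 1 mg/mL BSA, pH 4.7. Inhibitor dissolved in DMSO. Excitation 340 nm, emission 490 nm, recorded about 10 min. Run in triplicate; IC50 as mean ± 1 SD from three independent experiments.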

[5] = tested on: Human immunodeficiency virus 1; assay: Antiviral activity against VSV-G pseudotyped HIV1 transfected in human 293T cells co-transfected with NL4-3 HIV1 supernatant infected in human SupT1 cells treated with compound for 48 hrs assessed as inhibition of viral infection at 100 nM after 48 hrs by luciferase assay (reference value: 0 %); assay type: functional; conditions: Human immunodeficiency virus 1, 48 h
[6] = tested on: Human immunodeficiency virus 1; assay: Ratio of EC50 for antiviral activity against darunavir-resistant HIV1 NL4-3 infected in human SupT1 cells infected with supernatants from virus-infected human TZM-bl cells to EC50 for antiviral activity against wild-type HIV1 NL4-3 infected in human SupT1 cells infected with supernatants from virus-infected human TZM-bl cells; assay type: functional

Protease, sequence (Q9YQ12 whole entry): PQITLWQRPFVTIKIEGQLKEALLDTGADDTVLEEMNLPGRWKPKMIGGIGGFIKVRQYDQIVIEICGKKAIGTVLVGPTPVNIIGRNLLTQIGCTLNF

Structure (SMILES) | EC50 [1] | EC50 [2] | inhibition at 10 µM [3] | CC50 at 24 h [4] | IC50 (Protease) | inhibition at 0.1 µM [5] | Ratio EC50 [6]
CC(C)CN(C[C@@H](O)[C@H](Cc1ccccc1)NC(=O)O[C@H]1CO[C@H]2OCC[C@H]21)S(=O)(=O)c1ccc(N)cc1 | 100 nM | 6 nM | 83.2% | > 100000 nM | – | – | –
CC(C)CN(C[C@@H](O)[C@H](Cc1ccccc1)NC(=O)Cn1cc(F)c(N)nc1=O)S(=O)(=O)c1ccc(N)cc1 | – | – | – | > 100000 nM | 105 nM | – | –
CC(C)CN(C[C@@H](O)[C@H](Cc1ccccc1)NC(=O)Cn1cc(F)c(=O)[nH]c1=O)S(=O)(=O)c1ccc(N)cc1 | – | – | 63% | 8800 nM | 16.3 nM | – | –
COc1ccc(S(=O)(=O)N(CC(C)C)C[C@@H](O)[C@H](Cc2ccccc2)NC(=O)Cn2cccnc2=O)cc1 | – | – | 50.3% | > 100000 nM | 10.3 nM | – | –
COc1ccc(S(=O)(=O)N(CC(C)C)C[C@@H](O)[C@H](Cc2ccccc2)NC(=O)Cn2cc(C)c(N)nc2=O)cc1 | – | – | – | > 100000 nM | 147 nM | – | –
COc1ccc(S(=O)(=O)N(CC(C)C)C[C@@H](O)[C@H](Cc2ccccc2)NC(=O)Cn2ccc(=O)[nH]c2=O)cc1 | 590 nM | 270 nM | 81% | > 100000 nM | 2.53 nM | 68% | 2.19
CC(C)CN(C[C@@H](O)[C@H](Cc1ccccc1)NC(=O)Cn1ccc(N)nc1=O)S(=O)(=O)c1ccc(N)cc1 | – | – | – | > 100000 nM | 153 nM | – | –
Cc1cn(CC(=O)N[C@@H](Cc2ccccc2)[C@H](O)CN(CC(C)C)S(=O)(=O)c2ccc([N+](=O)[O-])cc2)c(=O)nc1N | – | – | – | > 100000 nM | 1190 nM | – | –
CC(C)CN(C[C@@H](O)[C@H](Cc1ccccc1)NC(=O)Cn1cccnc1=O)S(=O)(=O)c1ccc(N)cc1 | – | – | – | > 100000 nM | 126 nM | – | –
COc1ccc(S(=O)(=O)N(CC(C)C)C[C@@H](O)[C@H](Cc2ccccc2)NC(=O)Cn2cc(F)c(=O)[nH]c2=O)cc1 | 2700 nM | 1070 nM | 83.2% | > 100000 nM | 1.95 nM | 51% | 2.52
Cc1cn(CC(=O)N[C@@H](Cc2ccccc2)[C@H](O)CN(CC(C)C)S(=O)(=O)c2ccc(N)cc2)c(=O)[nH]c1=O | – | – | 54% | > 100000 nM | 19.7 nM | – | –
CC(C)CN(C[C@@H](O)[C@H](Cc1ccccc1)NC(=O)Cn1cc(F)c(N)nc1=O)S(=O)(=O)c1ccc([N+](=O)[O-])cc1 | – | – | – | > 100000 nM | 482 nM | – | –
CC(C)CN(C[C@@H](O)[C@H](Cc1ccccc1)NC(=O)Cn1cc(F)c(=O)[nH]c1=O)S(=O)(=O)c1ccc([N+](=O)[O-])cc1 | – | – | 32.8% | 32400 nM | 27.6 nM | – | –
COc1ccc(S(=O)(=O)N(CC(C)C)C[C@@H](O)[C@H](Cc2ccccc2)NC(=O)Cn2cc(C)c(=O)[nH]c2=O)cc1 | 2870 nM | 2500 nM | 72.7% | > 100000 nM | 2.78 nM | – | 1.15
COc1ccc(S(=O)(=O)N(CC(C)C)C[C@@H](O)[C@H](Cc2ccccc2)NC(=O)Cn2cc(CO)c(=O)[nH]c2=O)cc1 | – | – | 59.8% | > 100000 nM | 9.07 nM | – | –
COc1ccc(S(=O)(=O)N(CC(C)C)C[C@@H](O)[C@H](Cc2ccccc2)NC(=O)Cn2cc(F)c(N)nc2=O)cc1 | – | – | – | > 100000 nM | 36 nM | – | –
Cc1cn(CC(=O)N[C@@H](Cc2ccccc2)[C@H](O)CN(CC(C)C)S(=O)(=O)c2ccc(N)cc2)c(=O)nc1N | – | – | – | > 100000 nM | 375 nM | – | –
Cc1cn(CC(=O)N[C@@H](Cc2ccccc2)[C@H](O)CN(CC(C)C)S(=O)(=O)c2ccc([N+](=O)[O-])cc2)c(=O)[nH]c1=O | – | – | – | > 100000 nM | 44.3 nM | – | –
CC(C)CN(C[C@@H](O)[C@H](Cc1ccccc1)NC(=O)Cn1ccc(=O)[nH]c1=O)S(=O)(=O)c1ccc([N+](=O)[O-])cc1 | – | – | 51% | > 100000 nM | 20.1 nM | – | –
CC(C)CN(C[C@@H](O)[C@H](Cc1ccccc1)NC(=O)Cn1cc(CO)c(=O)[nH]c1=O)S(=O)(=O)c1ccc(N)cc1 | – | – | – | > 100000 nM | 241 nM | – | –
CC(C)CN(C[C@@H](O)[C@H](Cc1ccccc1)NC(=O)Cn1cccnc1=O)S(=O)(=O)c1ccc([N+](=O)[O-])cc1 | – | – | – | > 100000 nM | 245 nM | – | –
CC(C)CN(C[C@@H](O)[C@H](Cc1ccccc1)NC(=O)Cn1ccc(=O)[nH]c1=O)S(=O)(=O)c1ccc(N)cc1 | – | – | 48.4% | > 100000 nM | 20.1 nM | – | –
CC(C)CN(C[C@@H](O)[C@H](Cc1ccccc1)NC(=O)Cn1cc(CO)c(=O)[nH]c1=O)S(=O)(=O)c1ccc([N+](=O)[O-])cc1 | – | – | – | > 100000 nM | 405 nM | – | –
COc1ccc(S(=O)(=O)N(CC(C)C)C[C@@H](O)[C@H](Cc2ccccc2)NC(=O)Cn2ccc(N)nc2=O)cc1 | – | – | 33.2% | > 100000 nM | 9.04 nM | – | –
CC(C)CN(C[C@@H](O)[C@H](Cc1ccccc1)NC(=O)Cn1ccc(N)nc1=O)S(=O)(=O)c1ccc([N+](=O)[O-])cc1 | – | – | – | > 100000 nM | 411 nM | – | –
Cc1ccnc2c1NC(=O)c1cccnc1N2C1CC1 [NEVIRAPINE] | – | – | – | – | – | 76 to 77% | –
